# M5 PAM: CHRM5 positive allosteric modulation | AID 624038 | CHO-K1 hM5, Fluo-8 calcium, ACh EC20 PAM; 0% = ACh EC20, 100% = ACh EC100 | actives 0.3% (n = 360,000) | activation, % at 3 µM;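 active = activation above the run cutoff, the mean activation of all test compounds plus 3 SD, cut at about 18% in these data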
#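 Assay system – human M5 receptor in CHO-K1 cells · Read-out – % activation, ACh-normalized · Technique – Fluo-8 calcium fluorescence · Dosing – single-point, 3 µM nominal · Incubation – Fluo-8 loading 80 min at 37 °C plus 30 min room temperature · Repeats – singlicate, one well per test compound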
# CHRM4 PAM: potentiates acetylcholine response at human M4 receptor | P08173 | CHO-K1 hM4/Gqi5, Fluo-8 calcium fluorescence, ACh EC20; 0% = ACh EC20, 100% = maximal ACh | activation, % at 3 µM | actives 0.4% (n = 360,000);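 active = activation above its plate's cutoff, the mean activation of sample wells plus 3 SD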
# Target sequence (P08173 whole entry, looked up): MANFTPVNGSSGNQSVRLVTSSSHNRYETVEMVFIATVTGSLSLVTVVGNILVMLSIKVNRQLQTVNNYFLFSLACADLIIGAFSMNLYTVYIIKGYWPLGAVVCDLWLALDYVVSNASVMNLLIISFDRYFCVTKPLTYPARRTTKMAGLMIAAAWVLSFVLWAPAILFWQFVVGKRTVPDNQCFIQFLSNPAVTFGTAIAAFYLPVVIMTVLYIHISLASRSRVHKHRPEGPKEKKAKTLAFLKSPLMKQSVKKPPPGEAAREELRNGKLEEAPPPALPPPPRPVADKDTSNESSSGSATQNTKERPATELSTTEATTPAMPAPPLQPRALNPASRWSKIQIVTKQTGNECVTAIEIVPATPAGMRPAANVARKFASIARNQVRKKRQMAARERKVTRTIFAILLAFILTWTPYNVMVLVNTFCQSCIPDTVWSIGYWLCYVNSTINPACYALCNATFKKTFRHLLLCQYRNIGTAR
# M5 antag: CHRM5 antagonism in calcium assay | P08912 | CHO-hM5 cells, Fluo-8 calcium fluorescence, ACh EC80 | inhibition, % at 3 µM | actives 0.59% (n = 360,000) | AID 624040;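 active = inhibition above a per-plate cutoff, the mean of that plate's test compounds plus 3 SD, cut at about 27% in these data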;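 note: 0% = acetylcholine EC80 with DMSO and 100% = DMSO without agonist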
# M5 ag: agonists of human muscarinic M5 receptor (CHRM5); P08912; CHO-K1 hM5 cells, Fluo-8 calcium fluorescence; 0% DMSO wells, 100% maximal acetylcholine response; activation, % at 3 µM; actives 0.19% (n = 360,000); AID 624037;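 active = activation above the run's mean over test compounds plus 3 SD, cut at about 23% in these data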;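 note: signal is peak over basal fluorescence ratio across the kinetic read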
# CHRM4 antagonist: blocks acetylcholine activation of human M4 receptor. P08173. CHO-hM4 cells, ACh EC80, Fluo-8 calcium fluorescence. inhibition, % at 3 µM. actives 0.73% (n = 360,000). AID 624125;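 active = inhibition above its plate's cutoff, the mean inhibition of sample wells plus 3 SD, cut at about 27% in these data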;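 note: 0% = acetylcholine EC80 with DMSO and 100% = DMSO without agonist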
# CHRM4 agonist: agonists of human muscarinic M4 receptor (CHRM4); P08173; CHO-K1 hM4/Gqi5, Fluo-8 calcium fluorescence; vehicle 0%, full acetylcholine response 100%; activation, % at 3 µM; actives 0.14% (n = 360,000);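 active = activation above the run mean over all test wells plus 3 SD, cut at about 32% in these data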;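 note: peak over basal fluorescence ratio per well then scaled between controls; 0% = DMSO wells and 100% = acetylcholine at EC100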
# * = called active by the depositor. Most compounds without a hit are left out; they make up all but 1.9% or so of the library.
SMILES,M5 PAM,CHRM4 PAM,M5 antag,M5 ag,CHRM4 antagonist,CHRM4 agonist
CN1CCN(S(=O)(=O)c2ccc(NC(=O)c3ccccc3Cl)cc2)CC1,-3.8,-3.6,6.6,-4.4,2.4,0.7
CSc1ccc(C(O)c2ncc(-c3ccc(F)cc3)[nH]2)cc1 (stereo not given),-5.1,4.6,3.1,2.5,-8.0,2.1
CCOc1ccc(S(=O)(=O)Nc2cccc(C(=O)N3CC(C)OC(C)C3)c2)cc1 (stereo not given),-1.5,-4.8,-2.8,6.6,3.7,1.6
COc1ccc(C(CNC(=O)c2cc3ccccc3cc2OC)N2CCCC2)cc1 (stereo not given),20.1*,27.4,-1.8,-1.4,-12.8,8.9
CCC(O)C1CCN(C(=O)c2cc(COc3ccc4ncccc4c3)on2)CC1 (stereo not given),-14.5,-14.5,35.1*,7.9,20.5,14.7
Cc1ccc(C)c(S(=O)(=O)NCc2ccc(C(=O)N3CCN(C)CC3)cc2)c1,13.7,20.4*,-7.3,2.9,-11.9,1.2
Fc1ccc(CNC(=S)Nc2ccc(Cl)cc2)cc1,-22.6,-13.3,31.0*,2.0,5.0,11.8
Cc1ccc(-c2noc(C3CCCN(C(=O)c4c(F)cccc4F)C3)n2)cc1 (stereo not given),-10.1,3.1,2.5,3.6,-0.8,11.9
Nc1ncnc2c1ncn2C1CCCC1,0.4,1.6,-4.3,0.1,-3.5,0.2
Cc1ccc2nc(-c3cccc(-c4cccc(Cl)c4)c3)c(NCc3ccccc3)n2c1,-31.9,-10.3,27.9*,-3.0,28.4*,7.5
CC1=C(C(=O)N(C(C)C)C(C)C)CC(CC(=O)NCCN2CCOCC2)C(=O)N1Cc1ccc(C(C)(C)C)cc1 (stereo not given),-2.3,-2.0,3.6,0.3,2.0,0.4
CCS(=O)(=O)c1ccc(O)c(NC(=O)CC2(CC(=O)O)CCCC2)c1,19.2*,10.4,-14.7,6.7,-9.8,0.8
O=C(CC1C=CCC1)Nc1ccccc1 (stereo not given),20.5*,8.5,-6.0,2.5,-8.8,0.9
Cn1c(C(=O)OC(C(=O)NC2CCCCC2)c2cccnc2)cc2sccc21 (stereo not given),-4.6,4.2,40.7*,-7.8,-3.8,2.3
Cc1nnc(N(CCC#N)CCC#N)s1,-0.8,14.4,6.6,-0.5,-0.5,0.3
Cc1cccc(C)c1NC(=O)CS(=O)CC(=O)NCC1OCCc2ccccc21 (stereo not given),22.6*,7.7,3.5,2.5,-6.0,1.4
Nc1nc2ccc(Cl)cc2cc1C(=O)NCCc1ccc(Cl)cc1Cl,-6.3,5.0,12.7,2.0,-4.2,4.2
Nc1ccn([C@@H]2O[C@H](CNS(=O)(=O)c3cc4ccccc4s3)[C@@H](O)[C@H]2O)c(=O)n1,-5.5,-1.7,15.5,0.1,-3.0,0.8
CCOC(=O)c1c(S(=O)(=O)NCC(=O)Nc2ccc(F)cc2F)c(C)n(C)c1C,13.0,17.9*,-12.6,-1.5,-7.5,0.3
C[N+]1(C)CCC(=C(c2ccccc2)c2ccccc2)CC1,-18.8,-16.6,98.7*,-1.9,99.5*,0.1
CN1CCC(OC(=O)c2ccccc2Cl)CC1,-20.6,-11.3,33.7*,-11.2,2.1,1.4
COC(=O)c1cc(NC(=O)Nc2ccccc2)ccc1Cl,-18.5,-21.1,31.3*,8.4,-2.0,24.9
CN1CCc2cc3c(c4c2[C@H]1[C@H](O)c1ccccc1-4)OCO3,1.9,0.9,-1.9,-12.0,5.1,-1.5
CC(C)(c1ccc(O)c([N+](=O)[O-])c1)c1ccc(O)c([N+](=O)[O-])c1,-14.6,7.9,11.1,-3.5,-15.1,2.5
CN(C)Cc1cc(C(C)(C)c2ccccc2)ccc1O,-37.5,-8.7,29.3*,-11.4,1.8,4.3
SMILES,M5 PAM,CHRM4 PAM,M5 antag,M5 ag,CHRM4 antagonist,CHRM4 agonist
O=C(NCC(F)(F)F)c1cc2c(c(-c3cccc(-c4ccccc4F)c3)n1)[C@H](CCO)N(C(=O)CC1CC1)C2,-9.2,-4.6,4.7,1.4,0.6,7.5
COc1cc2ccc(C=O)cc2cc1OC,0.9,0.1,4.0,3.9,-5.9,1.5
COc1ccc(F)cc1S(=O)(=O)n1nnc2ccccc21,16.3,21.6*,-0.5,-10.2,-18.1,1.4
CCCC(=O)N1CCC1(C)C(=O)Nc1ncc(C(=O)OC)s1 (stereo not given),-2.2,2.4,1.2,1.2,-7.2,1.0
C=CS(=O)(=O)N(Cc1ccccc1)[C@H](CO)CC(C)C,2.9,2.3,-8.2,-11.0,-14.1,1.7
O=C(COC(=O)C1CC2C=CC1C2)Nc1cccc(S(=O)(=O)N2CCCCC2)c1 (stereo not given),-15.8,-14.9,13.4,5.2,3.0,16.8
Cc1nnc2ccc(Oc3ccc(-c4ccccc4)cc3)nn12,-14.6,-18.7,33.7*,1.3,17.6,10.0
COc1ccccc1OCCCCN1CCN(C(c2ccccc2)c2ccccc2)CC1,-20.3,-37.6,22.1,-6.7,62.9*,0.6
CN(C(=O)CN1C(=O)S/C(=C\c2ccccc2)C1=O)C1CCS(=O)(=O)C1 (stereo not given),3.6,5.6,-1.4,0.3,-0.9,0.8
CC(=O)C1=CCC(c2ccc(C)o2)N(S(=O)(=O)c2ccc(C)cc2)C1 (stereo not given),-6.0,-5.7,7.8,-2.9,-17.9,0.5
COc1ccc(OC)c(C2CC(=O)N3CN(c4ccccc4F)CSC3=C2C#N)c1 (stereo not given),22.1*,3.1,-13.1,-0.6,-9.6,0.0
Cc1csc(NC(=O)C(CC(C)C)NS(=O)(=O)c2ccc3c(c2)oc(=O)n3C)n1 (stereo not given),-7.0,-11.5,1.6,5.3,34.4*,-0.1
COc1ccc(S(N)(=O)=O)cc1C(N)=O,0.8,17.3,-1.9,0.1,-1.4,0.9
COc1ccc(NC(=O)C2CCCN2S(=O)(=O)c2ccc3c(c2)C(C)(C)C(=O)N3C)cc1 (stereo not given),0.4,7.6,-1.1,-2.0,-23.2,2.3
O=C(NCC1OCCCN1S(=O)(=O)c1ccc(F)cc1)C(=O)NC1CCCC1 (stereo not given),-2.0,-1.9,5.5,-2.6,-2.4,1.8
Cc1cncc(NCc2cccc(Cl)c2)n1,-2.6,-5.1,8.6,-1.6,9.7,0.0
COc1cc(CNCc2ccccn2)ccc1OCc1ccc(Cl)cc1Cl,-6.2,-21.2,10.7,-1.7,32.9*,23.0
